Consider 19 compounds from ChEMBL document CHEMBL1133587, “Synthesis, biological activity, and molecular modeling of ribose-modified deoxyadenosine bisphosphate analogues as P2Y(1) receptor ligands” (J Med Chem, 2000).

Holding throughout (assay type): functional
Assay [1] addresses T1, P2Y purinoceptor 1 (Meleagris gallopavo, UniProt P49652). Nature of the assay: (§1) In vitro stimulation of 2PY1 purinoceptor mediated phospholipase C (PLC) activity in Turkey Erythrocyte Ghosts. The essentials: (§2)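 Turkey erythrocytes labelled 18-24 h at 37 °C with 2-[3H]myo-inositol in inositol-free DMEM. Ghosts prepared by hypotonic lysis (about 175 µg protein). Incubated 5 min at 30 °C in Hepes pH 7.0 buffer with 1 µM GTPγS and graded nucleotide. Total [3H]inositol phosphates measured by anion-exchange chromatography. EC50 from four-parameter logistic fit. Efficacy given relative to maximal 2-MeSADP. At least three experiments, duplicate or triplicate.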

Assay [2] concerns the target P2Y purinoceptor 1 (Meleagris gallopavo) (UniProt P49652). The description is as §1. In outline: as §2
Assay [3] shares this target. Nature of the assay: (§3) Inhibition of 30 nM 2-MeSADP stimulation of 2PY1-mediated phospholipase C (PLC) activity in Turkey erythrocyte ghosts. The essentials: (§4)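 [3H]inositol-labelled turkey erythrocyte ghosts incubated 5 min at 30 °C, pH 7.0, with 1 µM GTPγS. Graded analogue was combined with 30 nM 2-MeSADP. Total [3H]inositol phosphates separated by anion-exchange chromatography. IC50 is 50% inhibition of the 2-MeSADP response. Maximal inhibition is 100 minus residual stimulation at the highest concentration. At least three membrane preparations, duplicate or triplicate assays.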

For assay [4], the target named is T1, P2Y purinoceptor 1. The assay is described as §3. The essentials:
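[3H]inositol-labelled turkey erythrocyte ghosts incubated 5 min at 30 °C, pH 7.0, with 1 µM GTPγS. Graded analogue was combined with 30 nM 2-MeSADP. Total [3H]inositol phosphates separated by anion-exchange chromatography. Maximal inhibition is 100 minus residual stimulation at the highest concentration. At least three membrane preparations, duplicate or triplicate assays.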

Assay [5] addresses T1, P2Y purinoceptor 1. Nature of the assay: Inhibition of 30 nM 2-MeSADP stimulation of 2PY1-mediated phospholipase C (PLC) activity in Turkey erythrocyte ghosts; small decrease. In outline: as §4
The target of assay [6] is P2Y purinoceptor 1 (Meleagris gallopavo) (UniProt P49652). Nature of the assay: Inhibition of 30 nM 2-MeSADP stimulation of 2PY1-mediated phospholipase C (PLC) activity in Turkey erythrocyte ghosts; NE=not effective. The essentials: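 Turkey erythrocytes were labelled with 2-[3H]myo-inositol in inositol-free DMEM for 18-24 h at 37 °C, then lysed hypotonically to make ghosts. Ghosts (about 175 µg protein) were incubated 5 min at 30 °C in KCl/Hepes medium at pH 7.0 with 1 µM GTPγS, 30 nM 2-MeSADP and the test nucleotide. Total [3H]inositol phosphates were measured by anion exchange. IC50 came from logistic fits, with at least three experiments.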
Chain of P2Y purinoceptor 1 (Meleagris gallopavo) (P49652 whole entry): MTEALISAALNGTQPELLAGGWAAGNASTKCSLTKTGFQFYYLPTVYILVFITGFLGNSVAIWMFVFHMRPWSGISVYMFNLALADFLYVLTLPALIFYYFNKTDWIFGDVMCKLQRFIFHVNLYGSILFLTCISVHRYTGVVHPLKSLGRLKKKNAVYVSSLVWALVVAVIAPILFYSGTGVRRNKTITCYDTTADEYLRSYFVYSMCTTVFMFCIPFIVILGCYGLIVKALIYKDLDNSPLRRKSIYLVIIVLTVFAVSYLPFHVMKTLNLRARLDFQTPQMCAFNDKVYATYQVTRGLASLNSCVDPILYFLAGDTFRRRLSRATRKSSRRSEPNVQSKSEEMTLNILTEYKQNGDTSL

Active and inactive are the calls of the source. No cut-off for these calls is given here.

T1 sequence (P49652 whole entry): as above

Broadly, the EC50 is the concentration needed to bring the measured effect to its halfway point. The term IC50 denotes the concentration that inhibits the measured activity by half. In turn, `CNc1ncnc2c1ncn2C1COC(COP(=O)(O)OP(=O)(O)OP(=O)(O)O)C(O)C1` (stereo not given) had an EC50 in assay [1] of 9350 nM. In assay [2], this compound registered a Max increase of 18%. In assay [3], this compound had a Max inhibition of 82%. This compound returned a half-maximal inhibitory concentration (IC50) in assay [4] of 2370 nM.

In turn, `CNc1nc(N)nc2c1ncn2[C@H]1C[C@H](OP(=O)(O)O)[C@@H](COP(=O)(O)O)O1` had a Max increase in assay [2] of 4%. Also, in assay [3], the Max inhibition was determined as 96%.

In turn, `Nc1ncnc2c1ncn2[C@@H]1C[C@H](COP(=O)(O)O)[C@H](OP(=O)(O)O)C1` showed an EC50 in assay [1] of 7210 nM. Besides, the Max increase in assay [2] is 27%. In assay [3], this compound displayed a Max inhibition of 73%. In assay [4], this compound displayed a 50% inhibitory concentration (IC50) of 2530 nM.

As for `CNc1nc(Cl)nc2c1ncn2C1COC(COP(=O)(O)O)C(OP(=O)(O)O)C1` (stereo not given), the Max inhibition in assay [3] amounted to 100%. The IC50 in assay [4] was 566 nM.

In the case of `CNc1ncnc2c1ncn2C1CC(OP(=O)(O)O)C2(COP(=O)(O)O)CC12` (stereo not given), in assay [3], the Max inhibition was found to be 100%. This compound yielded a half-inhibitory concentration (IC50) in assay [4] of 157 nM.

Regarding `C[C@H]1O[C@@H](n2cnc3c(N)ncnc32)[C@H](OP(=O)(O)O)[C@@H]1OP(=O)(O)O`, the IC50 entry in assay [5] was “Partially active”. Also, the Max inhibition in assay [3] turned out to be 47%.

`Nc1ncnc2c1ncn2C1CN(CCP(=O)(O)O)CC(COP(=O)(O)OP(=O)(O)OP(=O)(O)O)O1` (stereo not given): the IC50 result in assay [5] is recorded as “Partially active”.

On to `Nc1ncnc2c1ncn2C1CN(CCP(=O)(O)O)CC(COP(=O)(O)OP(=O)(O)O)O1` (stereo not given), for which, in assay [6], the Max inhibition result is “inactive”. In assay [2], this compound displayed a Max increase of 11%.

With `CNc1nc(Cl)nc2c1ncn2[C@H]1C[C@@H](OP(=O)(O)O)[C@]2(COP(=O)(O)O)C[C@H]12`, the Max inhibition in assay [3] stood at 100%. In assay [4], the concentration for half-maximal inhibition (IC50) was 51.6 nM.

As to `CNc1nc(Cl)nc2c1ncn2[C@H]1C[C@H](OP(=O)(O)O)[C@@H](COP(=O)(O)O)O1`, the Max inhibition in assay [3] amounted to 95%.

In assay [1], `CNc1nc(N)nc2c1ncn2[C@@H]1C[C@H](COP(=O)(O)O)[C@H](OP(=O)(O)O)C1` returned an EC50 of 6510 nM. This compound had a Max increase in assay [2] of 26%. Further, in assay [3], the Max inhibition turned out to be 74%. Besides, the midpoint of inhibition in assay [4], the IC50, lay at 5420 nM.

In assay [3], `CNc1ncnc2c1ncn2[C@@H]1C[C@H](COP(=O)(O)O)[C@H](OP(=O)(O)O)C1` came in with a Max inhibition of 100%. The compound also displayed an IC50 in assay [4] of 148 nM.

Consider `Nc1ncnc2c1ncn2[C@@H]1CO[C@H](COP(=O)(O)O)[C@@H](OP(=O)(O)O)C1`, for which the Max inhibition result in assay [6] was “inactive”. The Max increase in assay [2] stood at 100%.

Turning to `Nc1ncnc2c1ncn2C1CN(CCP(=O)(O)O)CC(COP(=O)(O)O)O1` (stereo not given), the half-maximal inhibitory concentration (IC50) entry in assay [5] is reported as “Partially active”. Also, the Max inhibition in assay [3] was 37%.

In turn, `CNc1nc(Cl)nc2c1ncn2[C@@H]1C[C@H](OP(=O)(O)O)C1COP(=O)(O)O` (stereo not given in full) came in with a Max inhibition in assay [3] of 100%. In addition, in assay [4], the IC50 worked out at 805 nM.

For the compound `Nc1ncnc2c1ncn2C1CC(OP(=O)(O)O)C2(COP(=O)(O)O)CC12` (stereo not given), in assay [6], the Max inhibition entry was “inactive”. The same compound yielded a 50% effective concentration (EC50) in assay [1] of 155 nM. For the same compound, in assay [2], the Max increase amounted to 92%.

In assay [3], `CNc1ncnc2c1ncn2C1COC(COP(=O)(O)O)C(OP(=O)(O)O)C1` (stereo not given) had a Max inhibition of 100%. In assay [4], this compound yielded a half-inhibitory concentration (IC50) of 1640 nM.

As for `Nc1ncnc2c1ncn2C12CC(OP(=O)(O)O)C(COP(=O)(O)O)C1C2` (stereo not given), the EC50 in assay [1] was 18900 nM. For the same compound, the Max increase in assay [2] turned out to be 50%. In assay [3], this compound displayed a Max inhibition of 42%. In assay [4], the IC50 came out at 40000 nM.

On to `CNc1nc(SC)nc2c1ncn2[C@H]1C[C@H](OP(=O)(O)O)[C@@H](COP(=O)(O)O)O1`, for which, in assay [2], the Max increase was found to be 6%. Further, the Max inhibition in assay [3] was 94%.
